From ChEMBL document CHEMBL1629635, “Effect of DNase and antibiotics on biofilm characteristics” (2009)
In brackets after ≈: the same amount, converted by molar mass. Activity calls are given as the source filed them. The calls are words filed in the database; no cut-off is given here.

How the values were obtained:
[1] = test system: Klebsiella pneumoniae; test: Antimicrobial activity against Klebsiella pneumoniae VT 1367 by broth microdilution method; assay type: functional
In short: (§1)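 MICs by broth microdilution following CLSI guidelines, in cation-adjusted Mueller-Hinton broth or Haemophilus test medium broth. Cultures were grown at 37°C without shaking.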

[2] = test system: Klebsiella pneumoniae; test: Bactericidal activity against Klebsiella pneumoniae VT 1367 assessed as eradication of pre-formed biofilm at 1 to 10 times MIC after 24 hrs; assay type: functional, organism-based
In short: (§2)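 Biofilms were grown 24 h at 37°C in 96-well plates from a 24-h broth culture (inoculum 7.53 ± 0.22 log10 CFU/ml). […] Read-out was crystal-violet biomass (OD570) and CFU by serial dilution plating.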

[3] = test system: Acinetobacter baumannii; test: Bactericidal activity against Acinetobacter baumannii VT 126 assessed as eradication of pre-formed biofilm at 1 to 10 times MIC after 24 hrs; assay type: functional, organism-based; in short: as §2
[4] = test system: Pseudomonas aeruginosa; test: Bactericidal activity against Pseudomonas aeruginosa ATCC 27853 assessed as eradication of pre-formed biofilm at 50 times MIC after 24 hrs by serial dilution; assay type: functional
In short: (§3)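 Preformed 24-h biofilms in 96-well plates got antibiotic at 50 times MIC, DNase I at 5 μg/ml, or both, for 24 h at 37°C. Wells were scraped into 1.0 ml of 0.15 M phosphate buffer pH 7.2, serially diluted and plated; result is log10 CFU/well. Mean ± SEM of three independent experiments, counts done in triplicate.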

[5] = test system: Haemophilus influenzae; test: Antimicrobial activity against Haemophilus influenzae VT450-2006 by broth microdilution method; assay type: functional; in short: as §1
[6] = test system: Streptococcus pyogenes; test: Bactericidal activity against Streptococcus pyogenes VT 59 assessed as eradication of pre-formed biofilm at 1 to 10 times MIC after 24 hrs; assay type: functional, organism-based; in short: as §2
[7] = test system: Acinetobacter baumannii; test: Bactericidal activity against Acinetobacter baumannii VT 126 assessed as eradication of pre-formed biofilm at 50 times MIC after 24 hrs by serial dilution; assay type: functional; in short: as §3
[8] = test system: Pseudomonas aeruginosa; test: Bactericidal activity against Pseudomonas aeruginosa ATCC 27853 assessed as eradication of pre-formed biofilm at 1 to 10 times MIC after 24 hrs; assay type: functional, organism-based; in short: as §2
[9] = test system: Pseudomonas aeruginosa; test: Antimicrobial activity against Pseudomonas aeruginosa ATCC 27853 by broth microdilution method; assay type: functional; in short: as §1
[10] = test system: Escherichia coli; test: Antimicrobial activity against Escherichia coli ATCC 25922 by broth microdilution method; assay type: functional; in short: as §1
[11] = test system: Klebsiella pneumoniae; test: Bactericidal activity against Klebsiella pneumoniae VT 1367 assessed as eradication of pre-formed biofilm at 50 times MIC after 24 hrs; assay type: functional
In short: (§4)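 24-h, 37°C 96-well biofilms were washed three times with 0.15 M phosphate buffer pH 7.2. They were treated 24 h at 37°C with antibiotic at 50 times MIC, alone or with DNase I at 5 μg/ml, in medium. Biomass: 0.1% crystal violet for 30 min at room temperature, water washes, ethanol-acetone (80:20) solubilization, absorbance at 570 nm.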

[12] = test system: Acinetobacter baumannii; test: Antimicrobial activity against Acinetobacter baumannii VT 126 by broth microdilution method; assay type: functional; in short: as §1
[13] = test system: Staphylococcus aureus; test: Antimicrobial activity against Staphylococcus aureus ATCC 29213 by broth microdilution method; assay type: functional; in short: as §1
[14] = test system: Haemophilus influenzae; test: Bactericidal activity against Haemophilus influenzae VT450-2006 assessed as eradication of pre-formed biofilm at 50 times MIC after 24 hrs; assay type: functional; in short: as §4
[15] = test system: Klebsiella pneumoniae; test: Bactericidal activity against Klebsiella pneumoniae VT 1367 assessed as eradication of pre-formed biofilm at 50 times MIC after 24 hrs by serial dilution; assay type: functional; in short: as §3
[16] = test system: Staphylococcus aureus; test: Bactericidal activity against Staphylococcus aureus ATCC 29213 assessed as eradication of pre-formed biofilm at 50 times MIC after 24 hrs; assay type: functional; in short: as §4
[17] = test system: Streptococcus pyogenes; test: Bactericidal activity against Streptococcus pyogenes VT 59 assessed as eradication of pre-formed biofilm at 50 times MIC after 24 hrs by serial dilution; assay type: functional; in short: as §3
[18] = test system: Escherichia coli; test: Bactericidal activity against Escherichia coli ATCC 25922 assessed as eradication of pre-formed biofilm at 1 to 10 times MIC after 24 hrs; assay type: functional, organism-based; in short: as §2
[19] = test system: Haemophilus influenzae; test: Bactericidal activity against Haemophilus influenzae VT450-2006 assessed as eradication of pre-formed biofilm at 50 times MIC after 24 hrs by serial dilution; assay type: functional; in short: as §3
[20] = test system: Escherichia coli; test: Bactericidal activity against Escherichia coli ATCC 25922 assessed as eradication of pre-formed biofilm at 50 times MIC after 24 hrs by serial dilution; assay type: functional; in short: as §3
[21] = test system: Pseudomonas aeruginosa; test: Bactericidal activity against Pseudomonas aeruginosa ATCC 27853 assessed as eradication of pre-formed biofilm at 50 times MIC after 24 hrs; assay type: functional; in short: as §4
[22] = test system: Acinetobacter baumannii; test: Bactericidal activity against Acinetobacter baumannii VT 126 assessed as eradication of pre-formed biofilm at 50 times MIC after 24 hrs; assay type: functional; in short: as §4
[23] = test system: Haemophilus influenzae; test: Bactericidal activity against Haemophilus influenzae VT450-2006 assessed as eradication of pre-formed biofilm at 1 to 10 times MIC after 24 hrs; assay type: functional, organism-based; in short: as §2
[24] = test system: Staphylococcus aureus; test: Bactericidal activity against Staphylococcus aureus ATCC 29213 assessed as eradication of pre-formed biofilm at 1 to 10 times MIC after 24 hrs by serial dilution; assay type: functional, organism-based; in short: as §2
[25] = test system: Staphylococcus aureus; test: Bactericidal activity against Staphylococcus aureus ATCC 29213 assessed as eradication of pre-formed biofilm at 50 times MIC after 24 hrs by serial dilution; assay type: functional; in short: as §3
[26] = test system: Streptococcus pyogenes; test: Bactericidal activity against Streptococcus pyogenes VT 59 assessed as eradication of pre-formed biofilm at 50 times MIC after 24 hrs; assay type: functional; in short: as §4
[27] = test system: Streptococcus pyogenes; test: Antimicrobial activity against Streptococcus pyogenes VT 59 by broth microdilution method; assay type: functional; in short: as §1
[28] = test system: Escherichia coli; test: Bactericidal activity against Escherichia coli ATCC 25922 assessed as eradication of pre-formed biofilm at 50 times MIC after 24 hrs; assay type: functional; in short: as §4

MIC [1]	MIC [5]	MIC [9]	MIC [10]	MIC [12]	MIC [13]	MIC [27]	Structure (SMILES)	inhibition [2]	inhibition [3]	log10cfu [4]	inhibition [6]	log10cfu [7]	inhibition [8]	log10cfu [15]	log10cfu [17]	inhibition [18]	log10cfu [19]	inhibition [23]	inhibition [24]	log10cfu [25]	also measured
16 µg/mL (≈ 19.4 µM)	0.8 µg/mL (≈ 0.972 µM)	16 µg/mL (≈ 19.4 µM)	8 µg/mL (≈ 9.72 µM)	8 µg/mL (≈ 9.72 µM)	0.25 µg/mL (≈ 0.304 µM)	0.25 µg/mL (≈ 0.304 µM)	CO[C@H]1/C=C/O[C@@]2(C)Oc3c(C)c(O)c4c(O)c(c(/C=N/N5CCN(C)CC5)c(O)c4c3C2=O)NC(=O)/C(C)=C\C=C\[C@H](C)[C@H](O)[C@@H](C)[C@@H](O)[C@@H](C)[C@H](OC(C)=O)[C@@H]1C [RIFAMPIN]	inactive	inactive	8.56	inactive	8.15	inactive	8.5	6.44	inactive	8.14	inactive	inactive	7.5	inhibition (INH) [11]: 10%; inhibition (INH) [14]: 10%; inhibition (INH) [16]: 10%; log10cfu [20]: 8.58; inhibition (INH) [21]: 10%; inhibition (INH) [22]: 10%; inhibition (INH) [26]: 10%; inhibition (INH) [28]: 10%
64 µg/mL (≈ 183 µM)	0.5 µg/mL (≈ 1.43 µM)	128 µg/mL (≈ 366 µM)	16 µg/mL (≈ 45.8 µM)	50 µg/mL (≈ 143 µM)	0.025 µg/mL (≈ 0.0715 µM)	0.25 µg/mL (≈ 0.715 µM)	CC1(C)S[C@@H]2[C@H](NC(=O)[C@H](N)c3ccccc3)C(=O)N2[C@H]1C(=O)O [AMPICILLIN]	inactive	inactive	8.62	inactive	8.29	inactive	8.33	8.16	inactive	8.44	inactive	inactive	9.51	log10cfu [20]: 8.55; inhibition (INH) [21]: 10%; inhibition (INH) [28]: 10%
0.15 µg/mL	0.07 µg/mL	0.6 µg/mL	0.035 µg/mL	8 µg/mL	0.3 µg/mL	0.5 µg/mL	C[C@H]1COc2c(N3CCN(C)CC3)c(F)cc3c(=O)c(C(=O)O)cn1c23.C[C@H]1COc2c(N3CCN(C)CC3)c(F)cc3c(=O)c(C(=O)O)cn1c23.O [LEVOFLOXACIN]	inactive	inactive	8.69	inactive	8.26	inactive	8.62	6.39	inactive	8.25	inactive	inactive	7.39	inhibition (INH) [11]: 10%; inhibition (INH) [14]: 10%; inhibition (INH) [16]: 10%; log10cfu [20]: 8.46; inhibition (INH) [21]: 10%; inhibition (INH) [22]: 10%; inhibition (INH) [26]: 10%; inhibition (INH) [28]: 10%
0.06 µg/mL (≈ 0.132 µM)	0.16 µg/mL (≈ 0.351 µM)	64 µg/mL (≈ 141 µM)	1.5 µg/mL (≈ 3.29 µM)	1.5 µg/mL (≈ 3.29 µM)	3.8 µg/mL (≈ 8.34 µM)	0.03 µg/mL (≈ 0.0659 µM)	CO/N=C(\C(=O)N[C@@H]1C(=O)N2C(C(=O)O)=C(COC(C)=O)CS[C@H]12)c1csc(N)n1 [CEFOTAXIME]	inactive	inactive	8.68	inactive	8.32	inactive	8.54	8.2	inactive	8.45	inactive	inactive	9.67	log10cfu [20]: 8.66; inhibition (INH) [21]: 10%; inhibition (INH) [28]: 10%
–	1 µg/mL (≈ 1.34 µM)	–	–	–	0.3 µg/mL (≈ 0.401 µM)	0.25 µg/mL (≈ 0.334 µM)	CC[C@H]1OC(=O)[C@H](C)[C@@H](O[C@H]2C[C@@](C)(OC)[C@@H](O)[C@H](C)O2)[C@H](C)[C@@H](O[C@@H]2O[C@H](C)C[C@H](N(C)C)[C@H]2O)[C@](C)(O)C[C@@H](C)CN(C)[C@H](C)[C@@H](O)[C@]1(C)O [AZITHROMYCIN]	inactive	inactive	–	inactive	–	inactive	–	8.24	inactive	8.14	inactive	inactive	9.75	inhibition (INH) [26]: 20%
